One may read the Ki as the dissociation constant of the complex between target and ligand, obtained from inhibition or displacement. Lower therefore signals tighter binding.

In ChEMBL document CHEMBL1134648 (J Med Chem, 2001) one finds APTT, Ki and ID50 data, which are given here for 30 molecules.

The species named for assay [1] is Homo sapiens. Kind of assay: In vitro human activated partial thromboplastin time of the compound. The format is functional.
Assay [2] addresses T1, Coagulation factor X (Oryctolagus cuniculus, UniProt O19045).
T1 sequence (O19045 whole entry): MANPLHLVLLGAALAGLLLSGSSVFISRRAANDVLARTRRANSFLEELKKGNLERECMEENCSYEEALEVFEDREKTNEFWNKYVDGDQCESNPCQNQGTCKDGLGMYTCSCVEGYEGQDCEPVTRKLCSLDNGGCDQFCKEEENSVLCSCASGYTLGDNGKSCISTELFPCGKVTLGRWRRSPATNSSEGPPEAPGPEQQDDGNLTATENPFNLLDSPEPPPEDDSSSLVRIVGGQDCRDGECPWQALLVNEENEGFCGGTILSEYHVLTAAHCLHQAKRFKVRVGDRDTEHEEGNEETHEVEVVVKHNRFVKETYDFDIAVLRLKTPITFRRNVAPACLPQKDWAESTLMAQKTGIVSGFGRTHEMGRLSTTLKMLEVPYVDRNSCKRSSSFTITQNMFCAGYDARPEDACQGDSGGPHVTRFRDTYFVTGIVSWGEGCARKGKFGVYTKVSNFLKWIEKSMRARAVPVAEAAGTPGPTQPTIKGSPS
Description: In vitro activity against rabbit FXa.

A further assay deals with Prothrombin (Homo sapiens, UniProt P00734). Kind of assay: In vitro activity against human thrombin.
For assay [3], the target named is Coagulation factor X (Homo sapiens, UniProt P00742). Kind of assay: Binding affinity against human coagulation factor X.
The next assay concerns the target Trypsin (Homo sapiens, UniProt P07477+P07478+P35030). Description: In vitro activity against human trypsin. In kind it is protein assay.
The species entered for assay [4] is Homo sapiens. Description: In vitro Activated partial thromboplastin time of the compound. In kind it is functional.
Assay [5] is filed under the species Oryctolagus cuniculus. Description: (§1) Antithrombotic efficacy in a rabbit arteriovenous shunt thrombosis model. The format is functional.
The species entered for assay [6] is Oryctolagus cuniculus. The description is as §1. The format is functional. The method in brief:
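Test agents were given to rabbits by intravenous continuous infusion in an arterio-venous shunt thrombosis model.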
This is another data set of the same source.

The target of assay [7] is Vitamin K-dependent protein C (Homo sapiens, UniProt P04070). Description: In vitro activity against human Activated protein C.
The target in the next assay is Coagulation factor IX (Homo sapiens, UniProt P00740). Description: In vitro activity against human factor IXa.
The target of the next assay is Plasma kallikrein (Homo sapiens, UniProt P03952). Description: In vitro activity against human Plasma kallikrein. In kind it is cell-free.
Assay [8] has as its target Urokinase-type plasminogen activator (Homo sapiens, UniProt P00749). Description: In vitro activity against human urokinase.
Assay [9] deals with T1, Coagulation factor X. Kind of assay: In vitro activity against rabbit factor Xa.
The target of assay [10] is Tissue-type plasminogen activator (Homo sapiens, UniProt P00750). Description: In vitro activity against human tissue plasminogen activator.
A further assay concerns the target Plasminogen (Homo sapiens, UniProt P00747). Kind of assay: In vitro activity against human plasmin.

The structures appear in SMILES notation.

Coagulation factor X (Homo sapiens, UniProt P00742), sequence (P00742 41-179 limits assumed): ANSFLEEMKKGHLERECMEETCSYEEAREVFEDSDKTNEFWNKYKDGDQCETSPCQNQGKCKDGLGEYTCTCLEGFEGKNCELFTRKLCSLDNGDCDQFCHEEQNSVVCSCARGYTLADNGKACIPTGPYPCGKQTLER
Coagulation factor X (Homo sapiens, UniProt P00742), sequence (P00742 235-488 limits assumed): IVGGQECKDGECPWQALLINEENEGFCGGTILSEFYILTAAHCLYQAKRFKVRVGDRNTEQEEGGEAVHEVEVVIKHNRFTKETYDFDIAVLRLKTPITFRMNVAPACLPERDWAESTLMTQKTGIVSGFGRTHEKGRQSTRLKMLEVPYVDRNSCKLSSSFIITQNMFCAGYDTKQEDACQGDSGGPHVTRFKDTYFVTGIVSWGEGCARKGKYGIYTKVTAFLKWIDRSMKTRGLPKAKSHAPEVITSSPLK
Plasminogen, sequence (P00747 97-580 limits assumed): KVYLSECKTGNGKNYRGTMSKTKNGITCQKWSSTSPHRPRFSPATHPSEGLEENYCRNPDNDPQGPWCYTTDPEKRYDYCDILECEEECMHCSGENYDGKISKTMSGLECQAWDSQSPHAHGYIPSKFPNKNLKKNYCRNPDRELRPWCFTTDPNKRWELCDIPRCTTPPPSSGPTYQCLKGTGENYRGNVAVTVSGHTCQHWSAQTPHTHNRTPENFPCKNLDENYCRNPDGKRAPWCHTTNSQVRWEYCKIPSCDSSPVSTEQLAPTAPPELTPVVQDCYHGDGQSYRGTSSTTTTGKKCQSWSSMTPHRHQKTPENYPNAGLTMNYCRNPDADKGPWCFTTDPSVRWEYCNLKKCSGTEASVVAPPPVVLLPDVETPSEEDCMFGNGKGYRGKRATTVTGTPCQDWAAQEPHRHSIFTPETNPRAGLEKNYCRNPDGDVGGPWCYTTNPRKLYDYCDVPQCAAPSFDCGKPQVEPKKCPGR
Plasminogen, sequence (P00747 581-810 limits assumed): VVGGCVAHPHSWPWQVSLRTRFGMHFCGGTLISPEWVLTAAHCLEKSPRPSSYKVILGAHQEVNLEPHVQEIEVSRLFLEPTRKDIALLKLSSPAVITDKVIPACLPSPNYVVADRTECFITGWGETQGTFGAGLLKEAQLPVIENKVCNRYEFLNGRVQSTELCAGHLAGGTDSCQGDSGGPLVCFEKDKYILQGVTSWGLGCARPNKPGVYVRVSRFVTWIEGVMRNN
Vitamin K-dependent protein C, sequence (P04070 43-197 limits assumed): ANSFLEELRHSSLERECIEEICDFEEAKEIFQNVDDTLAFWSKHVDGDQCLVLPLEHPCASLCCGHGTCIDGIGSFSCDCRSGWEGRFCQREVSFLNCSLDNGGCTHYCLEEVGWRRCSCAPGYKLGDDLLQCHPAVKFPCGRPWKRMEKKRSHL
Vitamin K-dependent protein C, sequence (P04070 212-461 limits assumed): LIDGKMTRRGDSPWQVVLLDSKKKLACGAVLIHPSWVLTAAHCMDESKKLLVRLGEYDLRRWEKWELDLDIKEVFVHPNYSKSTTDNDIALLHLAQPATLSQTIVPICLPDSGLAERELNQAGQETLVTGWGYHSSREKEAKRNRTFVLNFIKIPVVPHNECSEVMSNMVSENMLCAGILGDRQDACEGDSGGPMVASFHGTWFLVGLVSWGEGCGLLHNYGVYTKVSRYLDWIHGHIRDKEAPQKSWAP
Coagulation factor IX, sequence (P00740 47-191 limits assumed): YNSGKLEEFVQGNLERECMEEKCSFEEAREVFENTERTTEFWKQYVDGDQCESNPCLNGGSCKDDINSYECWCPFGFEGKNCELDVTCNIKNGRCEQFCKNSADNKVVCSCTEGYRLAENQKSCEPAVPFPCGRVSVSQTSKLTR
Coagulation factor IX, sequence (P00740 227-461 limits assumed): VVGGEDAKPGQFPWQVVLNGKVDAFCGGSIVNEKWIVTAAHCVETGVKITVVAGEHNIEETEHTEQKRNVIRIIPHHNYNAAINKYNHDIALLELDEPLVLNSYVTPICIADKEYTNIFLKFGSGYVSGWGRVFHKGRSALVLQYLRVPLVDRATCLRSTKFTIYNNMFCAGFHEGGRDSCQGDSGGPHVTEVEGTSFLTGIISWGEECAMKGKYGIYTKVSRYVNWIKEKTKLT
Tissue-type plasminogen activator, sequence (P00750 whole entry): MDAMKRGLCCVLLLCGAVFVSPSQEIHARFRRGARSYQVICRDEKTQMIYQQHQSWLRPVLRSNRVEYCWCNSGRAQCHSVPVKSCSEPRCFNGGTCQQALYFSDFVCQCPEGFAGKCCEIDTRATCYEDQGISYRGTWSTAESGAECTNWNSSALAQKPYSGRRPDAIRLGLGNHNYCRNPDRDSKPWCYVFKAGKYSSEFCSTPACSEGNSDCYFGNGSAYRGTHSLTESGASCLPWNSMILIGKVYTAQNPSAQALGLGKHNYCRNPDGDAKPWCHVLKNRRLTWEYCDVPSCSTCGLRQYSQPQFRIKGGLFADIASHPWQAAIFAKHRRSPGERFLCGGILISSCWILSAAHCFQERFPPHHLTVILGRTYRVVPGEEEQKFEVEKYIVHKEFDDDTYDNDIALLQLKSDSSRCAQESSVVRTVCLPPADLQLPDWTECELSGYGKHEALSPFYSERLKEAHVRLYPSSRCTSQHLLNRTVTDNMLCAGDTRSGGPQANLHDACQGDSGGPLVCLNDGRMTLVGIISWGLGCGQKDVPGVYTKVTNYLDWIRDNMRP
Plasma kallikrein, sequence (P03952 20-390 limits assumed): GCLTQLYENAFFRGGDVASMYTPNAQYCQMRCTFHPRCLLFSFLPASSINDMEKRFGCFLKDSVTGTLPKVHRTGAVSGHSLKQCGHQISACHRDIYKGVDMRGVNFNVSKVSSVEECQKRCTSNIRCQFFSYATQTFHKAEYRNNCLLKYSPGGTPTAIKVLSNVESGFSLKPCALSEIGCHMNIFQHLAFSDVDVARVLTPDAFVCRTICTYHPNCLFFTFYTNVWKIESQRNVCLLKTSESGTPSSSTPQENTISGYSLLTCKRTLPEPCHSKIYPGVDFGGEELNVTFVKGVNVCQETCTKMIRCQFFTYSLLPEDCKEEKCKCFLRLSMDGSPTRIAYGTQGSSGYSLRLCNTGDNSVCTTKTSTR
Plasma kallikrein, sequence (P03952 391-638 limits assumed): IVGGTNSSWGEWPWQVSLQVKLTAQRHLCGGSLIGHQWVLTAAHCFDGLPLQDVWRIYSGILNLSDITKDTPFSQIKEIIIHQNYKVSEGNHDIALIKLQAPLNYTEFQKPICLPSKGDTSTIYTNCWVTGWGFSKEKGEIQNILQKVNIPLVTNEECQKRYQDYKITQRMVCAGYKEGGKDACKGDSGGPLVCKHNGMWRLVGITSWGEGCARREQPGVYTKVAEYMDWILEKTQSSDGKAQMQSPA

`Cc1cc(C(=O)Nc2ccc(-c3ccccc3S(N)(=O)=O)cc2)n(-c2cccc(CN)c2)n1` displayed an APTT in the assay listed under Homo sapiens [1] of 2.3 µM. Further, the values for the Ki on Coagulation factor X [2], at Prothrombin and on Coagulation factor X [3] were 4.1 nM, 21000 nM and 2.7 nM, respectively.
Consider `N=C(N)c1cccc(-n2cccc2C(=O)Nc2ccc(-c3ccccc3S(N)(=O)=O)cc2)c1`, for which the Ki on Prothrombin is 900 nM; on Coagulation factor X [3] it was 0.8 nM.
`Cc1cc(C(=O)Nc2ccc(-c3ccccc3F)cc2)n(-c2cccc(C(=N)N)c2)n1`: the Ki was determined as 100 nM at Trypsin, 450 nM at Prothrombin and 0.46 nM at Coagulation factor X [3].
The like results for `N=C(N)c1cccc(-n2nc(C(F)(F)F)cc2C(=O)Nc2ccc(-c3ccccc3S(N)(=O)=O)cc2F)c1` were, in that order, 4 nM, 120 nM and less than 0.005 nM.
Consider `Cc1cc(C(=O)Nc2ccc(-c3ccccc3S(N)(=O)=O)cc2)n(-c2cccc(C(=N)N)c2)n1.O=C(O)C(F)(F)F`, for which the APTT in the assay filed under Homo sapiens [4] stood at 0.44 µM. Also, the ID50 in the assay filed under Oryctolagus cuniculus [5] came out at 0.02 µM/h/kg. Moreover, the Ki on Coagulation factor X [2] worked out at 0.03 nM.
Turning to `Cc1cc(C(=O)Nc2ccc(-c3ccccc3S(N)(=O)=O)cc2Br)n(-c2cccc(C(=N)N)c2)n1`, the inhibitory constant (Ki) was found to be 17 nM at Trypsin, 200 nM on Prothrombin and 0.01 nM on Coagulation factor X [3].
As for `N=C(N)c1cccc(-c2nocc2C(=O)Nc2ccc(-c3ccccc3S(N)(=O)=O)cc2)c1`, the Ki at Prothrombin is 2800 nM.
As to `CS(=O)(=O)c1ccccc1-c1ccc(NC(=O)c2cc(C(F)(F)F)nn2-c2cccc(CN)c2)cc1`, the APTT in the assay listed under Homo sapiens [1] was 2.2 µM. For the same molecule, the figures for the inhibition constant Ki at Trypsin, at Prothrombin and at Coagulation factor X [3] were 100 nM, 5800 nM and 0.38 nM, respectively. The same molecule had an ID50 in the assay filed under Oryctolagus cuniculus [6] of 2.2 µM/h/kg.
`CS(=O)(=O)c1ccccc1-c1ccc(NC(=O)c2cc(C(F)(F)F)nn2-c2cccc(C(=N)N)c2)cc1`: the Ki on Trypsin was found to be 4.3 nM; at Prothrombin, 70 nM; at Coagulation factor X [3] it was 0.008 nM.
Turning to `Cc1cc(C(=O)Nc2ccc(-c3ccccc3S(N)(=O)=O)cn2)n(-c2cccc(C(=N)N)c2)n1`, the Ki was found to be 59 nM at Trypsin, 1400 nM at Prothrombin and 0.007 nM at Coagulation factor X [3]. Also, the ID50 in the assay listed under Oryctolagus cuniculus [6] turned out to be 0.07 µM/h/kg.
Turning to `NCc1cccc(-n2nc(C(F)(F)F)cc2C(=O)Nc2ccc(-c3ccccc3S(N)(=O)=O)cc2)c1`, the APTT in the assay listed under Homo sapiens [1] is 6.4 µM. The Ki on Trypsin worked out at 120 nM; at Coagulation factor X [2], 2.1 nM; on Prothrombin, 14000 nM; at Coagulation factor X [3] it was 0.91 nM. This molecule also registered an ID50 in the assay listed under Oryctolagus cuniculus [6] of 1 µM/h/kg.
In the case of `Cc1cc(C(=O)Nc2ccc(-c3ccccc3C(F)(F)F)cc2)n(-c2cccc(C(=N)N)c2)n1`, the figures for the Ki on Trypsin, on Prothrombin and at Coagulation factor X [3] were 49 nM, 300 nM and 0.04 nM, respectively. In the assay filed under Oryctolagus cuniculus [6], this molecule yielded an ID50 of 0.24 µM/h/kg.
Molecule `Cc1cc(C(=O)Nc2ccc(-c3ccccc3S(N)(=O)=O)cc2F)n(-c2cccc(CN)c2)n1` gave an APTT in the assay filed under Homo sapiens [1] of 0.92 µM. For the same molecule, the Ki worked out at 120 nM at Trypsin, 2.2 nM at Coagulation factor X [2], 12000 nM at Prothrombin and 1.6 nM at Coagulation factor X [3].
Molecule `NCc1cccc(-n2nc(C(F)(F)F)cc2C(=O)Nc2ccc(-c3ccccc3S(N)(=O)=O)cc2F)c1` displayed an APTT in the assay filed under Homo sapiens [1] of 0.91 µM. Moreover, the Ki came out at 53 nM at Trypsin, 1 nM at Coagulation factor X [2], 2000 nM at Prothrombin and 0.36 nM at Coagulation factor X [3]. Also, the ID50 in the assay listed under Oryctolagus cuniculus [6] stood at 0.6 µM/h/kg.
On to `Cc1cc(C(=O)Nc2ccc(-c3ccccc3S(C)(=O)=O)cc2)n(-c2cccc(CN)c2)n1`, for which the APTT in the assay filed under Homo sapiens [1] is 1.3 µM. Further, the inhibitory constant (Ki) at Trypsin was determined as 220 nM; at Prothrombin, 21000 nM; on Coagulation factor X [3] it was 0.89 nM.
Take `N=C(N)c1cccc(-n2nc(C(F)(F)F)cc2C(=O)Nc2ccc(-c3ccccc3S(N)(=O)=O)cn2)c1`: the values for the Ki at Trypsin, at Prothrombin and at Coagulation factor X [3] were 59 nM, 400 nM and 0.009 nM, respectively.
For `N=C(N)c1cccc(-n2nc(C(F)(F)F)cc2C(=O)Nc2ncc(-c3ccccc3S(N)(=O)=O)cn2)c1`, on Trypsin, the Ki worked out at 20 nM.
Consider `Cc1cc(C(=O)Nc2ccc(-c3ccccc3S(N)(=O)=O)cc2F)n(-c2cccc(C(=N)N)c2)n1`, for which the Ki on Trypsin was 4.6 nM; at Prothrombin it was 210 nM; on Coagulation factor X [3] it was 0.005 nM.
On to `N=C(N)c1cccc(-n2nc(C(F)(F)F)cc2C(=O)Nc2ccc(-c3ccccc3S(N)(=O)=O)cc2)c1`, for which the Ki is 3.9 nM at Trypsin, 40 nM on Prothrombin and 0.015 nM on Coagulation factor X [3].
The like results for `CCCCc1cc(C(=O)Nc2ccc(-c3ccccc3S(N)(=O)=O)cc2)n(-c2cccc(C(=N)N)c2)n1.O=C(O)C(F)(F)F` were, in that order, 11 nM, 300 nM and 0.06 nM.
For `N=C(N)c1cccc(-n2nccc2C(=O)Nc2ccc(-c3ccccc3S(N)(=O)=O)cc2)c1`, the inhibition constant (Ki) at Prothrombin came to 900 nM; at Coagulation factor X [3] it was 0.16 nM.
For `Cc1cc(C(=O)N(C)c2ccc(-c3ccccc3S(N)(=O)=O)cc2)n(-c2cccc(C(=N)N)c2)n1.O=C(O)C(F)(F)F`, the values for the Ki on Trypsin, on Prothrombin and on Coagulation factor X [3] were more than 1600 nM, more than 2000 nM and 11 nM, respectively.
The like results for `CS(=O)(=O)c1ccccc1-c1ccc(NC(=O)c2cc(C(F)(F)F)nn2-c2cccc(C(=N)N)c2)c(F)c1` were, in that order, 3.4 nM, 50 nM and less than 0.005 nM.
On to `Cc1cc(C(=O)Nc2ccc(-c3ccccc3S(N)(=O)=O)cc2Cl)n(-c2cccc(C(=N)N)c2)n1`, for which the Ki is 15 nM on Trypsin, 300 nM at Prothrombin and 0.009 nM on Coagulation factor X [3].
As for `Cc1cc(C(=O)Nc2ncc(-c3ccccc3S(N)(=O)=O)cn2)n(-c2cccc(C(=N)N)c2)n1`, the Ki on Trypsin came to 150 nM; at Prothrombin it was 7400 nM; on Coagulation factor X [3], 0.041 nM. The ID50 in the assay filed under Oryctolagus cuniculus [6] was found to be 0.03 µM/h/kg.
`Cc1cc(C(=O)Nc2ccc(-c3ccccc3S(C)(=O)=O)cc2F)n(-c2cccc(CN)c2)n1` returned an APTT in the assay listed under Homo sapiens [1] of 1.1 µM. Further, the Ki on Trypsin came to 130 nM; on Coagulation factor X [2] it was 1.2 nM; on Prothrombin it was 14000 nM; on Coagulation factor X [3], 480 nM. The ID50 in the assay listed under Oryctolagus cuniculus [6] amounted to 0.9 µM/h/kg.
Consider `Cc1cc(C(=O)Nc2ccc(-c3ccccc3S(C)(=O)=O)cc2F)n(-c2cccc(C(=N)N)c2)n1`, for which the inhibitory constant (Ki) at Prothrombin was found to be 230 nM; at Coagulation factor X [3] it was 0.02 nM.
Regarding `Cc1cc(C(=O)Nc2ccc(-c3ccccc3S(C)(=O)=O)cc2)n(-c2cccc(C(=N)N)c2)n1`, the Ki at Trypsin was determined as 13 nM; at Prothrombin, 180 nM; on Coagulation factor X [3] it was 0.008 nM.
With `Cc1cc(C(=O)Nc2ccc(-c3ccccc3)cc2)n(-c2cccc(C(=N)N)c2)n1`, the Ki on Trypsin is 87 nM; on Prothrombin it was 600 nM; at Coagulation factor X [3], 1.3 nM.
On to `CS(=O)(=O)c1ccccc1-c1ccc(NC(=O)c2cc(C(F)(F)F)nn2-c2cccc(CN)c2)c(F)c1.Cl`, for which the inhibition constant Ki in [7] was 1800 nM; on Coagulation factor IX, 2200 nM; at Plasma kallikrein, 61 nM; in assay [8], more than 19000 nM; at Coagulation factor X [9] it was 0.3 nM; in [10], more than 45000 nM. The Ki on Plasminogen is more than 35000 nM. This molecule also yielded an ID50 in the assay filed under Oryctolagus cuniculus [6] of 1.1 µM/h/kg.
